In ChEMBL document CHEMBL1157263, “Cytotoxic diacetylenic spiroketal enol ethers from Plagius flosculosus” (J Nat Prod, 2006):

What was measured:
Assay type in all cases: functional, cell-based
HL-60 [1] = experiment: Cytotoxicity against human HL60 after 20 hrs by WST1 assay; details: HL-60, 20 h
Procedure, shortened: (§1)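 WST-1 cell viability read-out after 2.5, 20 and 72 h exposure; compounds tested over 0.5 to 80 µM. Cells: CD4+ Jurkat T-cells (ATCC TIB-152), Bcl-2-transfected Jurkat, and HL-60 (ATCC CCL-240). Maximal standard deviation 10% (absolute).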

Jurkat [2] = experiment: Cytotoxicity against human Jurkat T cells after 20 hrs by WST1 assay; procedure, shortened: as §1
Jurkat [3] = experiment: Cytotoxicity against human Jurkat T cells overexpressing Bcl2 after 20 hrs by WST1 assay; procedure, shortened: as §1
HL-60 [4] = experiment: Induction of apoptosis in human HL60 cells by FACS
Procedure, shortened: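 HL-60 cells (10^6 per sample) exposed 24 h, washed in cold PBS with 1% bovine calf serum and spun at 200g, 4 °C. Staining with annexin V-FITC (2 µg/mL) in HEPES binding buffer, pH 7.4, 10 min on ice in the dark, then 1 µg PI per tube. Flow cytometry within 20 min; annexin V-FITC-positive cells in the gated population scored apoptotic. Taxol 500 nM positive control, untreated negative control.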

Row | Compound | IC50 (HL-60 [1]) [µM] | IC50 (Jurkat [2]) [µM] | IC50 (Jurkat [3]) [µM] | Activity (HL-60 [4])
1 | CC#CC#C/C=C1\C=CC2(CCC(OC)O2)O1 (racemic) [FLOSCULIN B] | 18.3 | 15.2 | 19.2 | 
2 | CC#CC#C/C=C1/C=CC2(CCC(OC)O2)O1 (racemic) [FLOSCULIN C] | 16.7 | 10.8 | 16.9 | 
3 | CC#CC#C/C=C1\C=C[C@]2(OC=CC2OC(C)=O)O1 (stereo partly drawn) | 4 | 6.4 | 6.9 | Dose-dependent effect
4 | C=C1C(=O)O[C@@H]2C[C@@H](C)[C@@H]3C=CC(=O)[C@@]3(C)[C@@H](O)[C@H]12 [HELENALIN] | 0.7 | 0.46 |  | 
5 | CC#CC#C/C=C1/C=C[C@]2(OC=CC2OC(C)=O)O1 (stereo partly drawn) | 4.2 | 4.1 | 5.2 | Dose-dependent effect
6 | CC#CC#C/C=C1/C=C[C@@]2(CC=CO2)O1 | 5.6 | 3.8 | 7.2 | 
7 | CC#CC#C/C=C1\C=C[C@@]2(CCCO2)O1 | 16.2 | 11.2 | 14.1 | 
8 | CC#CC#C/C=C1/O[C@@]2(OC=C[C@H]2OC(C)=O)[C@@H](O)[C@@H]1Cl [FLOSCULIN A] | 18.9 | 13.2 | 19.1 | 
9 | CC#CC#C/C=C1\C=C[C@@]2(CC=CO2)O1 | 6.1 | 4.7 | 8.4 | 
